# High-throughput results: PubChem BioAssay, several laboratories
# STAT1 inh = STAT1 signaling inhibition; AID 920; inhibition, % at 5.5 µM; 200,000 tested, 0.35% active; NIH 3T3 STAT1-luciferase reporter, IFN-gamma, luminescence;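 active means inhibition above a set limit, the mean inhibition across all tested compounds plus 3 SD, cut at about 34% in these data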;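 further: 0% = IFN-gamma with DMSO and 100% = IFN-gamma with 300 µM nifuroxazide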
# STAT3 blocker = reduces IL-6 driven STAT3 reporter signal; 190,000 tested, 0.89% active; inhibition, % at 5.5 µM; AID 862; U3A cells, IL-6 STAT3-luciferase reporter, luminescence; host cell line lacks STAT1;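 active means inhibition above the mean inhibition across all screened compounds plus 3 SD, cut at about 44% in these data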;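 further: 0% = DMSO only wells and 100% = 100 µM nifuroxazide control wells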
# APP 5'UTR act = APP 5'UTR luciferase reporter activation; 190,000 tested, 1% active; SH-SY5Y APP 5'UTR luciferase reporter, luminescence; zero percent = DMSO vehicle wells; activation, % at 2 µM; AID 1276;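 active means activation above a set limit, based on mean plus 3 SD of controls, cut at about 140% in these data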
# STAT1 act = increases IFN-gamma driven STAT1 reporter signal. 200,000 tested, 2.6% active. activation (% of control), % at 5.5 µM. NIH 3T3 STAT1-luciferase reporter, luminescence; 100% = IFN-gamma alone, no compound;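 active means activation above the screen-wide mean activation plus 3 SD, cut at about 130% in these data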;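 further: raw ratio to IFN-gamma control signal so 100% means no change and 0% no light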
# NF-kB neuron act = compounds increasing NF-kB expression in human neuronal cells; NF-kB reporter expression; hits give high values; fold change at 12.5 µM; 190,000 tested, 1.6% active; in the data active means fold change above about 3.3
# STAT3 act = STAT3 signaling activation. U3A cells, IL-6 STAT3-luciferase reporter, luminescence; 100% = signal with IL-6 EC80 alone. activation (% of control), % at 5.6 µM. 190,000 tested, 0.91% active. AID 871;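 active means activation above the screen-wide mean of compound activation plus 3 SD, cut at about 130% in these data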;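 further: 0% = background luminescence of wells with medium and substrate only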
#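 Material: human STAT1-deficient U3A cells with stable STAT3-luciferase reporter / Probe or stimulus: IL-6 stimulus at 33 ng/mL final / Schedule: 1 h compound pre-exposure, 6 h IL-6 stimulation, 37 °C / Technique: luminescence / Read-out basis: percent of IL-6-only median luminescence / Control set: IL-6-only high control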
# An asterisk follows results filed as active; . = no result given. In the library only some 5.1% were active in any assay of this set; here they are far more common.
SMILES,STAT1 inh,STAT3 blocker,APP 5'UTR act,STAT1 act,NF-kB neuron act,STAT3 act
O=C(OCc1ccccc1)c1cccc(-c2nnc(-c3ccccc3)o2)c1,8,-5,5,93,2,104
O=[N+]([O-])c1ccccc1CN1CCN(Cc2c[nH]c3ccccc23)CC1,17,-33,-24,83,1.4,135*
CS(=O)(=O)N1N=C(c2ccccc2)CC1c1ccc2c(c1)OCO2 (configuration not stated),-41,-14,0,137*,2,122
O=C(NCc1ccc(C(=O)O)cc1)OCc1ccccc1,1,-4,23,98,.,108
CN(C)c1ccc(NC(=O)c2ccc([N+](=O)[O-])cc2Cl)cc1,-51,11,105,145*,1.7,94
CSC1=NCCN1CCOc1ccccc1,-2,6,1,101,1.1,96
O=C(Nc1ccc(-c2noc(CCc3ccccc3)n2)cc1)c1ccco1,-40,7,173*,136*,3.9*,100
COc1ccc(-c2nc3ccccn3c2C=O)cc1,-49,2,106,143*,2.4,96
Fc1ccc(N=C2NN=C(c3cc(F)ccc3F)CS2)cc1,-26,16,26,123,2.4,90
COC(=O)c1ccc(N=NN2CCCCCC2)cc1,-41,28,106,137*,4.1*,79
COc1ccc(N2CC(C(=O)N/N=C/c3cc([N+](=O)[O-])ccc3O)CC2=O)cc1 (configuration not stated),3,7,5,95,0.86,102
c1ccc(-c2nc3ccccc3[nH]2)nc1,-40,13,85,137*,2.6,92
Cc1ccccc1C(=O)Nc1ccc(N2CCCC2)cc1,-35,13,7,131*,2.1,93
O=C(COC(=O)Cn1cnc2ccccc21)Nc1cc2c(cc1Cl)C(=O)c1ccccc1C2=O,-37,-12,73,136*,1.7,113
C=CCSC(=C(C#N)C#N)c1cc2c([nH]1)CCCC2,6,17,16,95,7.3*,87
CCOc1ccc(NC(=O)CSc2nc3ccccc3c(=O)n2CCCC(=O)NCCCN2CCCC2=O)cc1,0,4,1,100,0.93,103
Cc1cc(C)c(S(=O)(=O)NC(C)C)c(C)c1-n1cnnn1,3,3,20,95,1.2,99
N#Cc1ncc(-c2ccc3c(c2)OCCOCCOCCOCCOCCO3)nc1C#N,14,10,-21,87,6.7*,94
Nc1ccc(OCc2ccco2)cc1,-8,14,18,106,1.3,98
Cc1ccc(Cl)cc1NC(=S)NCc1cccn1C,6,4,-4,95,0.89,95
CCOC(=O)c1c(N)sc(C(=O)Nc2ccccc2F)c1C,-1,36,238*,101,7.4*,71
Cc1cc(/C=N\NC(=O)CC(=O)NC2CCCCC2)c(C)n1-c1ccc(Cl)c(Cl)c1,-5,4,9,105,0.96,105
COc1cccc(/C(N)=N/OC(=O)Cc2ccccc2[N+](=O)[O-])c1,-34,7,13,130*,1.5,100
N#C/C(=N\Nc1cccc(Cl)c1)C(=O)c1ccccc1,7,12,-1,94,0.62,95
COc1ccc(C(=O)Nc2nc3ccccc3c(=O)[nH]2)cc1,-26,32,177*,124,4*,77
SMILES,STAT1 inh,STAT3 blocker,APP 5'UTR act,STAT1 act,NF-kB neuron act,STAT3 act
Cc1ccc(C2(c3noc(CN(C)Cc4cnn(C)c4)n3)CCCC2)cc1,7,6,2,92,1.2,99
COc1ccccc1NC(=O)c1oc2ccc(C)cc2c1C,-32,-3,2,129*,2.5,107
CCCCC(=O)Nc1ccccc1C(=O)OCC(=O)c1ccc2c(c1)OCCO2,-36,3,70,132*,0.84,94
Cc1ccc(C)c(NC(=O)c2ccccc2NC(=O)C2CCCO2)c1 (configuration not stated),5,4,23,95,1,97
CN(C(=O)c1cccnc1)c1nnc(-c2ccccn2)s1,-39,11,26,136*,1.7,92
COc1ccc(C2=NOC(C(=O)N3CCOCC3)C2)cc1OC (configuration not stated),-7,-2,4,107,1.1,105
Cc1ocnc1C(=O)Nc1ccc(Cl)cc1,-33,6,28,131*,1.8,97
CC(C)(C)NC(=O)Cn1c(=O)c(=O)n(Cc2ccccc2)c2ccc(Cl)cc21,-6,9,4,105,0.95,94
O=C(NC1CCNCC1)C1CC1,4,8,22,95,1.1,97
CCC(=O)Nc1ccc(NC(=O)/C=C/c2ccc(Cl)cc2)cc1,-1,0,3,101,1.3,99
CC(C)(C)C1CCc2c(C(=O)NNC(=O)/C=C/C(=O)O)csc2C1 (configuration not stated),5,-9,-5,96,1.2,108
Nc1ccc2nc(SCc3cccc(F)c3)sc2c1,-27,-5,53,125,6.1*,109
c1ccc(CSc2nnc(-c3ccncc3)o2)cc1,-21,9,1,120,1.1,92
COc1ccc(C2=NN(S(C)(=O)=O)C(c3ccc4nccnc4c3)C2)cc1 (configuration not stated),-40,-14,41,136*,2.2,109
O=c1[nH]n(Cc2ccccc2)c(=O)c2ccccc12,-10,15,3,109,4.9*,96
Cc1cc(Br)c(OCc2ccc(C(=O)N/N=C3\CC4CC=CC34)cc2)c(Br)c1 (configuration not stated),-5,-7,22,105,1.3,104
CCOC(=O)CN(Cc1sccc1C)C(=O)Nc1ccc(OCC)cc1,-9,29,4,108,1,76
COc1cc(NC(=O)COC(=O)CCc2cc(OC)c(OC)c(OC)c2)cc(OC)c1,-5,6,1,103,1.2,99
O=c1c2c(nc3cc(-c4ccccc4)[nH]n13)CCS2,-18,-13,113,116,7.7*,111
Fc1ccc(-c2nc3n(n2)Cc2ccccc2-3)cc1,-15,-15,173*,114,6.7*,117
CC(C)Nc1ncnc2c1cnn2-c1ccccc1,-40,28,119,136*,4*,81
CCOC(=O)N1CCN(CC(=O)Nc2c(C(=O)OC)[nH]c3ccccc23)CC1,1,-2,13,99,1,105
CCCCN(C(=O)NC(=O)Nc1ccc(C)cn1)S(C)(=O)=O,-2,4,5,101,1.3,93
COC(=O)c1ccc2nc(-c3cccc(N)c3)cn2c1,60*,74*,56,44,2.1,37
CC1=C(C(=O)OCc2ccc(C)cc2)C(c2ccc(O)c([N+](=O)[O-])c2)NC(=O)N1 (configuration not stated),1,3,2,99,0.99,102
Cc1cccc(/C(N)=N/OC(=O)c2cccnc2)c1,-37,18,149*,133*,2.6,87
Nc1ccc2c(c1)Cc1cc([N+](=O)[O-])ccc1-2,-40,-6,7,134*,1.1,106
CC(C)(C)c1ccc(C(=O)Nc2ccc(Cl)cc2)cc1,-33,2,126,130*,1.6,94
